From ChEMBL document CHEMBL1140994, “Ranking the selectivity of PubChem screening hits by activity-based protein profiling: MMP13 as a case study” (Bioorg Med Chem, 2009)
The source made the active and inactive calls. The calls are words filed in the database; no cut-off is given here.

Molecular target: Methionine aminopeptidase 2 (Homo sapiens) (UniProt P50579)
Assay: Inhibition of human recombinant METAP2 at 200 uM by HxBPyne probe-based competitive activity based protein profiling assay in presence of 200 uM HxBpane competitor
In short: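 Metalloprotease at 1.6 μM final in PBS, without liver proteome. HxBPyne probe cocktail 20 μM final, with inhibitor 200 μM or DMSO. Preincubated 30 min on ice, then irradiated 365 nm for 1 h on ice. Rhodamine-azide click chemistry, then SDS-PAGE and in-gel fluorescence scanning. Integrated band intensity expressed as % of DMSO control.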

Methionine aminopeptidase 2 (Homo sapiens), sequence (P50579 2-478 limits assumed): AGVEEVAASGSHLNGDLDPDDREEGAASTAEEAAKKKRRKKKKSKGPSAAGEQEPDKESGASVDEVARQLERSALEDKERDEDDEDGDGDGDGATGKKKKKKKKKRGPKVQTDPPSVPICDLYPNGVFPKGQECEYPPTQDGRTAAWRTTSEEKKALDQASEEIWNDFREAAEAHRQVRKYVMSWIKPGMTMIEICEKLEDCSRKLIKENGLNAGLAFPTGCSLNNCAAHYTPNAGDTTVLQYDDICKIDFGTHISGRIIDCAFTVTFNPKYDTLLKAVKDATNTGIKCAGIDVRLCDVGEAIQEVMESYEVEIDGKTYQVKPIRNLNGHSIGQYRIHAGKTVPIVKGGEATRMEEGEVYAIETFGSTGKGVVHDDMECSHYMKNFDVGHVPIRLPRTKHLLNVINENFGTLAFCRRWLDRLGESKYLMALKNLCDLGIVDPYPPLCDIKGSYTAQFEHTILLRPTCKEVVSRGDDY

| Activity | SMILES |
| --- | --- |
| inactive | COc1ccc(CSc2nc(C)cc(O)n2)cc1 |
| inactive | Oc1nc(SCc2ccc(Cl)cc2)nc2c1CCC2 |
